Where two headings read alike, the source gives them in different places. Values belong to the compound of their own block, whether it stands above or below them.
Legend:
CYP2C8 = conditions: cited from earlier work
CYP3A4 = conditions: cited from earlier work
[1] = type: in vivo; conditions: beagle dogs
[2] = Stability of ripretinib in beagle dog plasma under four conditions; type: in vitro ADME; conditions: room temperature, autosampler, freeze-thaw, frozen storage; 2.5, 100, 750 ng/mL
In short: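 Dog plasma spiked with test compound at 2.5, 100 and 750 ng/mL, six replicates per level. Stability checked at room temperature, in frozen storage, through freeze-thaw, and as processed extracts in the autosampler. Samples taken with avapritinib IS through 1 mol/L NaOH and ethyl acetate extraction, dried under nitrogen, reconstituted in mobile phase; quantified by UPLC-MS/MS (C18, 0.1% formic acid/acetonitrile gradient).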

[3] = cited from earlier work
[4] = combined with itraconazole vs ripretinib alone
[5] = combined with voriconazole vs ripretinib alone
[6] = oral administration of 150 mg of ripretinib
[7] = single dose of ripretinib 150 mg, patients

SMILES: CCn1c(=O)c(-c2cc(NC(=O)Nc3ccccc3)c(F)cc2Br)cc2cnc(N)cc21 [DP-5439]
inhibition of CYP2C8 (CYP2C8): could inhibit

SMILES: CCC(C)n1ncn(-c2ccc(N3CCN(c4ccc(OCC5COC(Cn6cncn6)(c6ccc(Cl)cc6Cl)O5)cc4)CC3)cc2)c1=O (centres unmarked) [Itraconazole]
inhibition of CYP3A4 (CYP3A4): strong inhibitor

increase of AUC0→t of ripretinib [1, 4]: 36.35% | increase of Cmax of ripretinib [1, 4]: 38.35% | increase of AUC0→t of ripretinib [1, 5]: 25.52% | increase of Cmax of ripretinib [1, 5]: 27.44% | stability in plasma under four conditions [2]: good stability
SMILES: CCn1c(=O)c(-c2cc(NC(=O)Nc3ccccc3)c(F)cc2Br)cc2cnc(NC)cc21 [Ripretinib]
median time to reach Cmax [3, 6]: 4 h | time to reach a steady state [3, 6]: 14 days | mean AUC0-12h [3, 7]: 3773 ng·h/mL | mean AUC0-24h [3, 7]: 6634 ng·h/mL | mean Cmax [3, 7]: 502 ng/mL | inhibition of CYP2C8 (CYP2C8): could inhibit

SMILES: C[C@@H](c1ncncc1F)[C@](O)(Cn1cncn1)c1ccc(F)cc1F [voriconazole]
inhibition of CYP3A4 (CYP3A4): moderate inhibitor

Reference: paper PMC8643159 (Drug Design, Development and Therapy, 2021)
